Data from ChEMBL document CHEMBL1121388, “Analgesic narcotic antagonists. 2. 8-Alkymorphinan-6-ones” (J Med Chem, 1980).
Calls of active or inactive are those of the source. The rule behind the calls is not given here.

How the values were obtained:
[1] = test system: Mus musculus; experiment: The Effective dose was measured by using mouse writhing assay after the compound administered subcutaneously; IA means inactive; type: functional, organism-based
Procedure, shortened: (§1)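 Analgesia in the mouse writhing test induced by acetic acid, with compound given subcutaneously. Salts were dissolved in distilled H₂O; free bases were dissolved by dropwise 1 N HCl and then diluted.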

[2] = test system: Mus musculus; experiment: The effective dose was measured by using mouse writhing assay after the compound administered subcutaneously.; type: functional; details: sc; procedure, shortened: as §1
[3] = test system: Rattus norvegicus; experiment: The Effective dose was measured by using rat tail flick assay after the compound administered intraperitoneally at a dose of 25 umol/kg; IA means inactive at the given dose; type: functional, organism-based
[4] = test system: Mus musculus; experiment: The Effective dose was measured by using mouse writhing assay after the compound administered subcutaneously at a dose of 25 umol/kg; IA means inactive at the given dose; type: functional, organism-based; procedure, shortened: as §1
[5] = test system: Rattus norvegicus; experiment: The effective dose was measured by using rat tail flick assay after the compound administered intraperitoneally.; type: functional; details: ip
[6] = organism: Rattus norvegicus; experiment: Ratio of agonist to that of antagonist activity; type: functional
[7] = test system: Rattus norvegicus; experiment: Effective dose was measured by using rat tail flick assay after subcutaneous administration; type: functional; details: sc
Procedure, shortened: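 Agonist activity in the rat heat-stimulus tail-flick test. Drug was given subcutaneously and rats were tested 20 min after dosing. Salts were dissolved in distilled H₂O; free bases were dissolved with dropwise 1 N HCl and then diluted. ED₅₀ or inactivity/lethality recorded at the dose indicated.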

[8] = test system: Mus musculus; experiment: The Effective dose was measured by using mouse writhing assay after the compound administered subcutaneously at a dose of 24 umol/kg; IA means inactive at the given dose; type: functional, organism-based; procedure, shortened: as §1
[9] = test system: Mus musculus; experiment: The Effective dose was measured by using mouse writhing assay after the compound administered subcutaneously at a dose of 22 umol/kg; IA means inactive at the given dose; type: functional, organism-based; procedure, shortened: as §1
[10] = test system: Mus musculus; experiment: The Effective dose was measured by using mouse writhing assay 5 min after the compound administered subcutaneously; type: functional; details: sc
[11] = test system: Rattus norvegicus; experiment: The Effective dose was measured by using rat tail flick assay after the compound administered intraperitoneally at a dose of 50 uM/Kg; IA means inactive at the given dose; type: functional, organism-based
[12] = test system: Rattus norvegicus; experiment: The Effective dose was measured by using rat tail flick assay after the compound administered intraperitoneally at a dose of 50 umol/kg; IA means inactive at the given dose; type: functional, organism-based
[13] = test system: Mus musculus; experiment: The Effective dose was measured by using mouse writhing assay after the compound administered subcutaneously at a dose of 75 umol/kg; IA means inactive at the given dose; type: functional, organism-based; procedure, shortened: as §1
[14] = test system: Rattus norvegicus; experiment: The Effective dose was measured by using rat tail flick assay after the compound administered intraperitoneally at a dose of 30 umol/kg; IA means inactive at the given dose; type: functional, organism-based

Compound	ED50 [2] [µmol/kg]	ED50 [5] [µmol/kg]	ED50 [7] [µmol/kg]	other results
C=CCN1CC[C@]23c4c5ccc(O)c4O[C@H]2C(=O)CC[C@@]3(O)[C@H]1C5 [NALOXONE]	–	–	–	ED50 [1]: inactive
COc1ccc2c(c1)C13CCN(CC4CCC4)C(C2)[C@H]1[C@H](C)CC(=O)C3 (stereo not given in full)	47	–	–	ED50 [3]: inactive
CC[C@@H]1CC(=O)CC23CCN(CC4CC4)C(Cc4ccc(O)cc42)[C@@H]13 (stereo not given in full)	–	0.88	–	ED50 [4]: inactive
O=C1CC[C@H]2C3Cc4ccc(O)cc4C2(CCN3CC2CC2)C1 (stereo not given in full)	3.28	7.4	–	Ratio [6]: 0.44
COc1ccc2c3c1O[C@H]1[C@@H](O)C=C[C@H]4[C@@H](C2)N(C)CC[C@@]341 [CODEINE]	10.3	–	75	–
CCC[C@@H]1CC(=O)CC23CCN(CC4CC4)C(Cc4ccc(O)cc42)[C@@H]13 (stereo not given in full)	–	3.34	–	ED50 [8]: inactive
O=C1CC[C@H]2C3Cc4ccc(O)cc4C2(CCN3CC2CCC2)C1 (stereo not given in full)	0.047	–	–	ED50 [3]: inactive
CCC[C@@H]1CC(=O)CC23CCN(CC4CC4)C(Cc4ccc(OC)cc42)[C@@H]13 (stereo not given in full)	–	6.4	–	ED50 [9]: inactive
Cl.O=C1CC[C@@H]2C3Cc4ccc(O)cc4C2(CCN3CC2CC2)C1 (stereo not given in full)	–	2.24	–	ED50 [10]: 8.9 µmol/kg; Ratio [6]: 4
CC[C@@H]1CC(=O)CC23CCN(C)C(Cc4ccc(OC)cc42)[C@@H]13 (stereo not given in full)	37	–	> 28	–
CCC[C@H]1CC(=O)CC23CCN(CC4CCC4)C(Cc4ccc(OC)cc42)[C@H]13 (stereo not given in full)	34	–	–	ED50 [11]: inactive
COc1ccc2c(c1)C13CCN(CC4CC4)C(C2)[C@H]1CCC(=O)C3 (stereo not given in full)	> 25	3.6	–	–
CC[C@H]1CC(=O)CC23CCN(CC4CCC4)C(Cc4ccc(OC)cc42)[C@H]13 (stereo not given in full)	14.2	–	–	ED50 [12]: inactive
COc1ccc2c(c1)C13CCN(CC4CC4)C(C2)[C@@H]1CCC(=O)C3.Cl (stereo not given in full)	0.66	14.9	–	Ratio [6]: 0.04
CC[C@@H]1CC(=O)CC23CCN(CC4CCC4)C(Cc4ccc(OC)cc42)[C@@H]13 (stereo not given in full)	–	> 25	–	ED50 [13]: inactive
COc1ccc2c3c1O[C@H]1C(=O)CC[C@H]4[C@@H](C2)N(C)CC[C@]314 [HYDROCODONE]	–	–	5.2	–
COc1ccc2c(c1)[C@]13CCN(CC4CC4)[C@H](C2)[C@@H]1[C@@H](C)CC(=O)C3	0.71	4.27	–	Ratio [6]: 0.17
COc1ccc2c(c1)C13CCN(C)C(C2)[C@H]1CCC(=O)C3 (stereo not given in full)	5.54	–	> 70	–
COc1ccc2c(c1)C13CCN(CC4CCC4)C(C2)[C@@H]1CCC(=O)C3 (stereo not given in full)	0.58	–	–	ED50 [3]: inactive
CCC[C@H]1CC(=O)CC23CCN(C)C(Cc4ccc(OC)cc42)[C@H]13 (stereo not given in full)	15.4	–	> 28	–
CCC[C@@H]1CC(=O)CC23CCN(C)C(Cc4ccc(O)cc42)[C@@H]13 (stereo not given in full)	1.37	–	2.46	–
COc1ccc2c(c1)C13CCN(CC4CC4)C(C2)[C@H]1[C@H](C)CC(=O)C3 (stereo not given in full)	> 80	9	–	–
C[C@H]1CC(=O)CC23CCN(C)C(Cc4ccc(O)cc42)[C@H]13 (stereo not given in full)	2.55	–	> 30	–
COc1ccc2c(c1)C13CCN(CC4CCC4)C(C2)[C@H]1CCC(=O)C3 (stereo not given in full)	20.3	–	–	ED50 [14]: inactive
C[C@@H]1CC(=O)CC23CCN(CC4CCC4)C(Cc4ccc(O)cc42)[C@@H]13 (stereo not given in full)	5.98	12.8	–	–
CC[C@H]1CC(=O)CC23CCN(C)C(Cc4ccc(O)cc42)[C@H]13 (stereo not given in full)	2.29	–	33	–
CN1CCC23CC(=O)CC[C@@H]2C1Cc1ccc(O)cc13 (stereo not given in full)	0.75	–	1.33	–
CCC[C@@H]1CC(=O)CC23CCN(CC4CCC4)C(Cc4ccc(OC)cc42)[C@@H]13 (stereo not given in full)	–	> 24	–	ED50 [8]: inactive
CC[C@H]1CC(=O)CC23CCN(CC4CC4)C(Cc4ccc(OC)cc42)[C@H]13 (stereo not given in full)	4.4	> 50	–	–
